For 19 compounds, inhibition and Ki results are on record in ChEMBL document CHEMBL2321814, “Sulfocoumarins (1,2-benzoxathiine-2,2-dioxides): a class of potent and isoform-selective inhibitors of tumor-associated carbonic anhydrases” (J Med Chem, 2013).

The source made the active and inactive calls. The rule behind the calls is not given here.

The target in assay [1] is T1, Carbonic anhydrase 9 (Homo sapiens, UniProt Q16790). Description: Inhibition of human recombinant transmembrane CA9 catalytic domain after 15 mins by stopped-flow CO2 hydration method. In a few lines: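 Recombinant CA IX catalytic domain was preincubated with inhibitor for 15 min at room temperature. CO2 hydration was followed by stopped-flow with phenol red (0.2 mM, 557 nm) in 20 mM Hepes pH 7.5 with 20 mM Na2SO4, CO2 1.7–17 mM. Initial rates came from at least six traces of the first 5–10% of reaction, minus uncatalyzed rates. Inhibitor dilutions went down to 0.01 nM in water.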

The target of a further assay is Carbonic anhydrase 1 (Homo sapiens, UniProt P00915). Description: Inhibition of full length human recombinant CA1 cytosolic isoform after 6 hrs by stopped-flow CO2 hydration method.
The target of assay [2] is T1, Carbonic anhydrase 9.
In assay [3] the target is Carbonic anhydrase 2 (Homo sapiens, UniProt P00918). Kind of assay: Inhibition of full length human recombinant CA2 cytosolic isoform after 6 hrs by stopped-flow CO2 hydration method.
In assay [4] the target is Carbonic anhydrase 2 (Homo sapiens, UniProt P00918, A65S/N67Q). Kind of assay: Inhibition of human CA2 Ala65Ser and Asn67Gln double mutant expressed in Escherichia coli strain BL21 (DE3) after 6 hrs by stopped-flow CO2 hydration method. The essentials:
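CA II mutant mimicking the CA IX active site was expressed in E. coli BL21(DE3), IPTG-induced, and purified by His-trap, gel filtration and Mono-Q. Enzyme and inhibitor were preincubated 6 h at 4 °C. Stopped-flow CO2 hydration used phenol red (0.2 mM, 557 nm), 20 mM Hepes pH 7.5, 20 mM Na2SO4 and CO2 1.7–17 mM, with uncatalyzed rates subtracted. Three assays were run.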

Chain of Carbonic anhydrase 1 (P00915 whole entry, canonical isoform): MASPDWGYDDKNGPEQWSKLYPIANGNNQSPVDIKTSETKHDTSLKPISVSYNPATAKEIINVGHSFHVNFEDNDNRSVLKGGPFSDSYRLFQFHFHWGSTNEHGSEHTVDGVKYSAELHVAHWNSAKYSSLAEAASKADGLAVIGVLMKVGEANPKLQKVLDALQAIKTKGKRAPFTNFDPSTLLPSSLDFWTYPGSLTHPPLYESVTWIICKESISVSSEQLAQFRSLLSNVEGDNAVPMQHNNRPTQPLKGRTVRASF

`O=S1(=O)C=Cc2cc(Br)ccc2O1`: the inhibition result on Carbonic anhydrase 9 [1] was “inactive”. Besides, the Ki – broadly, the dissociation constant of the complex between target and ligand, obtained from inhibition or displacement – on Carbonic anhydrase 1 is over 100000 nM; at Carbonic anhydrase 9 [2] it was 6830 nM; on Carbonic anhydrase 2 [3], over 100000 nM; at Carbonic anhydrase 2 [4], 930 nM.

`O=S1(=O)C=Cc2cc(O)ccc2O1`: the inhibition entry at Carbonic anhydrase 9 [1] was “inactive”. In addition, the figures for the Ki at Carbonic anhydrase 9 [2], at Carbonic anhydrase 2 [3] and on Carbonic anhydrase 2 [4] were 300 nM, over 100000 nM and 800 nM, respectively.

`O=S1(=O)C=Cc2cc(-n3cc(CO)nn3)ccc2O1`: the inhibition result at Carbonic anhydrase 9 [1] was “inactive”. The compound further came in with an inhibition constant Ki on Carbonic anhydrase 9 [2] of 58 nM.

Turning to `C[Si](C)(C)c1cn(-c2ccc3c(c2)C=CS(=O)(=O)O3)nn1`, the inhibition entry at Carbonic anhydrase 9 [1] is “inactive”. In addition, the Ki on Carbonic anhydrase 9 [2] was 60 nM.

As to `O=S1(=O)C=Cc2cc(-n3cc(-c4ccc(OC(F)(F)F)cc4)nn3)ccc2O1`, the inhibition result on Carbonic anhydrase 9 [1] was “inactive”. Moreover, on Carbonic anhydrase 9 [2], the Ki came out at 74 nM.

As to `COC(=O)c1cn(-c2ccc3c(c2)C=CS(=O)(=O)O3)nn1`, on Carbonic anhydrase 9 [1], the inhibition entry was “inactive”. Moreover, the affinity at Carbonic anhydrase 9 [2] corresponds to a Ki of 950 nM.

As for `O=S1(=O)C=Cc2cc(-n3cc(-c4ccccc4)nn3)ccc2O1`, the inhibition result at Carbonic anhydrase 9 [1] was “inactive”. Besides, the affinity on Carbonic anhydrase 9 [2], expressed as Ki, was 29 nM.

For the compound `COc1ccc(-c2cn(-c3ccc4c(c3)C=CS(=O)(=O)O4)nn2)cc1`, the inhibition result at Carbonic anhydrase 9 [1] was “inactive”. At Carbonic anhydrase 9 [2], this compound showed an inhibitory constant (Ki) of 18 nM.

In the case of `O=S1(=O)C=Cc2c(ccc3ccccc23)O1`, on Carbonic anhydrase 9 [1], the inhibition result is “inactive”. Moreover, the Ki at Carbonic anhydrase 1 was over 100000 nM; at Carbonic anhydrase 9 [2], 375 nM; at Carbonic anhydrase 2 [3] it was over 100000 nM.

Take `CCN(CC)Cc1cn(-c2ccc3c(c2)C=CS(=O)(=O)O3)nn1`: on Carbonic anhydrase 9 [1], the inhibition result was “inactive”. At Carbonic anhydrase 9 [2], the Ki was determined as 25 nM.

Regarding `O=c1ccc2ccccc2o1`, the inhibition entry on Carbonic anhydrase 9 [1] was “inactive”.

Consider `COc1cccc(-c2cn(-c3ccc4c(c3)C=CS(=O)(=O)O4)nn2)c1`, for which the inhibition result at Carbonic anhydrase 9 [1] was “inactive”. This compound also had a Ki at Carbonic anhydrase 9 [2] of 49 nM.

Take `O=[N+]([O-])c1ccc2c(c1)C=CS(=O)(=O)O2`: the inhibition result at Carbonic anhydrase 9 [1] was “inactive”. Further, the Ki at Carbonic anhydrase 9 [2] was 3770 nM; on Carbonic anhydrase 2 [3], over 100000 nM.

Regarding `O=S1(=O)C=Cc2cc(OCc3ccccc3)ccc2O1`, the inhibition result on Carbonic anhydrase 9 [1] is “inactive”. Also, the Ki on Carbonic anhydrase 9 [2] was 275 nM; on Carbonic anhydrase 2 [3], over 100000 nM; on Carbonic anhydrase 2 [4], 2370 nM.

For the compound `CCOC(=O)c1cn(-c2ccc3c(c2)C=CS(=O)(=O)O3)nn1`, the inhibition entry on Carbonic anhydrase 9 [1] is “inactive”. Also, the affinity at Carbonic anhydrase 9 [2] corresponds to a Ki of 86 nM.

Regarding `O=S1(=O)C=Cc2cc(Cl)cc(Cl)c2O1`, the inhibition entry at Carbonic anhydrase 9 [1] is “inactive”. Further, the Ki on Carbonic anhydrase 1 is over 100000 nM; on Carbonic anhydrase 9 [2], 3260 nM; on Carbonic anhydrase 2 [3], over 100000 nM.

In the case of `O=S1(=O)C=Cc2cc(-n3cc(-c4cccc(C(F)(F)F)c4)nn3)ccc2O1`, the inhibition result on Carbonic anhydrase 9 [1] is “inactive”. Further, at Carbonic anhydrase 9 [2], the Ki was 48 nM.

Consider `COc1cc2oc(=O)ccc2cc1[C@@H](O)CC(C)C`, for which the inhibition entry at Carbonic anhydrase 9 [1] was “inactive”.

As to `Nc1ccc2c(c1)C=CS(=O)(=O)O2`, on Carbonic anhydrase 9 [1], the inhibition entry was “inactive”. This compound also gave a Ki at Carbonic anhydrase 9 [2] of 46 nM.
